Measurements from ChEMBL document CHEMBL4513216, “Probing the Open Global Health Chemical Diversity Library for Multistage-Active Starting Points for Next-Generation Antimalarials” (ACS Infect Dis, 2020).

Test: Toxicity liver stage against HepG2, at 10uM
Type: cell-based
Set-up: test concentration 10 uM, cell line HepG2-A16-CD81EGFP
Settings: human, HepG2-A16-CD81EGFP cells; read-out: INHIBITION
Procedure, shortened: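 Uninfected HepG2-A16-CD81EGFP cells, 3 × 10^3 per well, 1536-well, plated on prespotted compound at 10 μM final, parasite-free screening media added to match infected plates; puromycin 10 μM positive, DMSO 0.5% negative; run in parallel with 48 h PbLuc assay at 37 °C, 5% CO2; viability by CellTiter-Glo luminescence, normalized to controls.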

Structure (SMILES) | cytotoxicity at 10 µM [%]
Cc1cccc2c1nc1n2[C@@H](CNC(=O)CCC(=O)O)COC1 | -4.83
O=C(C1CC1)N1C[C@@H](F)[C@@H](OCc2nc3ccccc3o2)C1 | -1.94
CC(C)NC(=O)NC[C@H]1C[C@@H]2CCN1C[C@@H]2CN(C)c1ccccc1 | 1.95
Cc1c(C2SCC(=O)Nc3c2c(O)nn3C(C)C)cnn1C (stereo not given) | 2.39
O=S(=O)(CC1CCCN1S(=O)(=O)c1cccnc1)c1ccccc1 (stereo not given) | -4.31
CN1N=C(C(=O)N2CCCCC2)S(=O)(=O)c2ccccc21 | -183
COc1cccc(CN2CCCC3(CCN(C(=O)[C@H]4CCCO4)C3)C2)c1 (stereo not given in full) | 5.01
O=C(COCC(=O)N(c1ccccc1)c1ccccc1)N1CCOCC1 | 1.64
Cc1nc2c(N3CCN(CCO)CC3)nc(N)nc2n1C | -10.8
CNC(=O)C1(Cc2cc(C(C)C)no2)CCN(Cc2cccnc2)C1 (stereo not given) | 4.61
Cc1sc(C(=O)N(C)S(C)(=O)=O)cc1-c1ccc(F)cc1 | 0.269
Cc1c(NC(=O)N(C)CCn2cnnc2)cccc1OC1CCCC1 | -0.509
CN(Cc1c(Cl)ccc2cccnc12)CC(C)(CO)CO | 7.6
COc1ccc(CN2CCN(S(=O)(=O)c3cc(C(=O)O)cs3)CC2)cc1 | 2.03
Cc1csc(CCNC(=O)N2CCC(NC(=O)OC(C)(C)C)CC2)n1 | 1.23
CN1CC(C(=O)NCCc2ccn(-c3ccc(F)cc3)n2)CC1=O (stereo not given) | 3.38
CCCN(C)C(=O)Nc1ccc(C(=O)NCCC(=O)OC)cc1 | 6.62
c1ccn2cc(CN3CCCC(c4ccn[nH]4)C3)nc2c1 (stereo not given) | 6.76
N#CCCN(CC1CC1)Cn1cc(Cl)cn1 | 4.03
O=C(CC1CCCO1)NCc1ccc(Br)cc1F (stereo not given) | 4.72
CCOCCCC(=O)NC1CCN(C(C)c2ccccc2)CC1 (stereo not given) | 4.05
Cc1cc(CNC(=O)NC(C)(CO)C2CC2)c(C)s1 (stereo not given) | 3.46
Cc1cc(NC(=O)Cc2ccc3c(c2)OCO3)n(C)n1 | 10.1

Structure (SMILES) | cytotoxicity at 10 µM [%]
CC(=O)N1CC[C@H]2N(C)CC[C@@]2(C(=O)Nc2cccnc2)CC1 | -111
Cn1cc(C(=O)N2CC[C@@]3(O)CCN(C4CCCCC4)C[C@H]3C2)cn1 | -131
COCc1noc(CCNc2nc(CC3CC3)nc3c2CCNCC3)n1 | -4.1
COCC(=O)N1C[C@H]2CNC[C@@]2(C(=O)NCc2cccc3[nH]ccc23)C1 | 6.65
Cc1cc(C(N)=O)c(N2C[C@@H](C)[C@@](C)(O)C2)nc1C | -9.14
Cc1cc(Cc2ccc(S(=O)(=O)N3CCSCC3)cc2)c(=O)[nH]n1 | -10
CCc1nc(CN2CCCC(NCc3cccc(C(N)=O)c3)C2)no1 (stereo not given) | 1.56
CCc1noc(C(C)N2CCN(CC(C)C)CC2)n1 (stereo not given) | -4.05
Cc1cnn(CC2CCCN2CCCS(C)(=O)=O)c1 (stereo not given) | -8.18
CCOc1ccccc1C(=O)NC(CC(=O)O)c1cccs1 (stereo not given) | -11.4
Cn1ccnc1CN1CCCN(C(=O)COCC2CC2)CC1 | -11.8
Cc1nnc2n1CCN(CCOc1ccc(C(C)(C)C)cc1)C2 | -17.1
CN(C)c1cccc(C(=O)N2CCC(c3n[nH]c(C4CC4)n3)CC2)c1 | -11.2
O=C(c1cccn1Cc1cccs1)N1CCCC1Cn1cccn1 (stereo not given) | -7.52
Cc1cnn(CC2CCCN2CCCc2nc3ccccc3o2)c1 (stereo not given) | -6.19
CCc1ncc(C(=O)N2CCOCC2c2c(C)n[nH]c2C)s1 (stereo not given) | -5.61
Cc1noc(C)c1CN(C)C(=O)NC1CCN(c2ncccn2)CC1 | -19.1
O=C(NCCN1CCCCCC1=O)c1ccn(-c2ccc(F)cc2)n1 | -8.62
Cc1nc(C)c(C(=O)NCCNc2ncccc2C#N)s1 | -1.5
COc1ccc(CN2CCC3(CC2)CCN(CC(C)C)C3=O)cc1 | 3.17
CC=C(C)C(=O)NS(=O)(=O)c1ccc(C(F)(F)F)cc1 | 3.12
CS(=O)(=O)N1C[C@H]2CC[C@@H](C1)N(CCC(=O)NCc1ccco1)C2 | -17.9
